Assay outcomes deposited in PubChem BioAssay by Broad Institute.
T cruzi growth-1: blocks T. cruzi growth in NIH3T3 culture | T. cruzi beta-gal in NIH3T3, GalScreen luminescence, 90 h | AID 624255 | 77,000 compounds, 5.9% hits | inhibition, % at 8.34 µM;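 active means mean inhibition above about 93%, with at least 55% of replicates each passing it, limit read from the data, passing the limit was not always enough; inconclusive means only one of those two conditions holds; inactive means neither condition holds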
GASC1 inh: inhibitors of human demethylase GASC-1 KDM4C | Q9H3R0 | GST-KDM4C 2-372, H3K9me3 peptide, LANCE TR-FRET | inhibition, % at 12.5 µM | 96,000 compounds, 0.15% hits | AID 720574;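 active means mean replicate inhibition above about 25%, with at least 55% of replicates also reaching it, limit read from the data, passing the limit was not always enough; inconclusive means only one of those two conditions met; inactive means neither condition met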
Target sequence (Q9H3R0 2-372 limits assumed): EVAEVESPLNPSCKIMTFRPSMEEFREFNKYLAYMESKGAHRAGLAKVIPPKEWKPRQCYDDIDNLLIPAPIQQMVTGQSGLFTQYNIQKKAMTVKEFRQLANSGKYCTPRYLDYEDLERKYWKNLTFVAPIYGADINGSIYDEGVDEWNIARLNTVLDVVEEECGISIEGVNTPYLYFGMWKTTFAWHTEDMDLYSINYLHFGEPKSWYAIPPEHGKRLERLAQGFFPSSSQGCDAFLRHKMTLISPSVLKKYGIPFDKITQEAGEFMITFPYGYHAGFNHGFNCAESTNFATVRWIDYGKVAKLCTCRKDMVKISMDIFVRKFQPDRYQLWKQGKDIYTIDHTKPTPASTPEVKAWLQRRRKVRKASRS
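System – N-terminal GST-fused human GASC-1 (KDM4C) fragment, residues 2-372 · Input – enzyme final amount 10 nM · Technique – LANCE TR-FRET, Eu antibody, ULight-streptavidin, EDTA, ex 340 nm, em 618/671 nm · Medium – HEPES buffer, pH 7.5, plus ascorbate · Incubation – enzyme reaction 30 min, then detection 60 min, both room temperature · Reagent – H3K9me3 peptide with Fe(II)/2OG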
IDH1 R132H inh: IDH1 R132H (human) inhibition; O75874; IDH1 R132H reductase, diaphorase/resazurin fluorescence, 60 min; inhibition, % at 10 µM; 70,000 compounds, 0.18% hits; AID 624101; in the data active means inhibition above about 34%; inconclusive means no clear call, values can overlap the other calls; inactive means below about 11%;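 further: 0% = DMSO and 100% = no enzyme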
Pf Dd2 inh: blocks growth of Plasmodium falciparum Dd2 parasites; P. falciparum Dd2 growth, SYBR Green, 72 h; hits give low values; activity change, % at 10 µM; 94,000 compounds, 2.3% hits; in the data active means activity change below about -80%; inconclusive means no clear call, values can overlap the other calls
T cruzi growth-2: blocks T. cruzi growth in NIH3T3 host cells; shares compounds with T cruzi growth-1; 5,600 compounds, 72% hits; T. cruzi beta-gal in NIH3T3, GalScreen luminescence, 90 h; AID 651739; inhibition, % at 8.35 µM;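 active means mean replicate inhibition above about 95% and at least 55% of replicates individually reaching it, limit read from the data; inconclusive means only one of the two criteria is met; inactive means neither criterion is met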
T cruzi growth-3: Trypanosoma cruzi proliferation inhibition. T. cruzi beta-gal in NIH3T3, GalScreen luminescence, 90 h. 5,600 compounds, 21% hits. inhibition, % at 2.09 µM. shares compounds with T cruzi growth-1;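 active means mean inhibition above about 95%, with at least 55% of replicates also reaching it, limit read from the data; inconclusive means meets just one of the two conditions; inactive means meets neither condition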;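 further: plate controls were neutral control median for no effect and positive control median for full effect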
3T3 cytotox: kills mouse NIH/3T3 fibroblasts. shares compounds with T cruzi growth-1. NIH/3T3 viability, CellTiter-Glo ATP luminescence, 90 h. cytotoxicity (signal decrease), % at 8.35 µM. 5,600 compounds, 14% hits. AID 651742;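 active means mean signal decrease across replicates above about 35% based on untreated-well scatter, with enough replicates individually passing, limit read from the data; inconclusive means no rule stated though some were filed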;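 further: 0% = median of neutral control wells and 100% = median of positive control wells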
3T3 cytotox 2: NIH/3T3 (mouse) viability loss; shares compounds with T cruzi growth-1; NIH/3T3 viability, CellTiter-Glo ATP luminescence, 90 h; inhibition, % at 24.9 µM; 5,600 compounds, 56% hits; AID 651744;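 active means mean loss of cell viability signal at or above a set limit, and enough replicates individually reaching it; inconclusive means meets only the mean limit or only the replicate share; inactive means meets neither condition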;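 further: 0% = median of neutral control wells and 100% = median of positive control wells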
* hit, by the source's call; ? = inconclusive; nt = no result shown. The list is not random: actives were taken first. Their share in the collection is about 5.8%.

SMILES | T cruzi growth-1 | GASC1 inh | IDH1 R132H inh | Pf Dd2 inh | T cruzi growth-2 | T cruzi growth-3 | 3T3 cytotox | 3T3 cytotox 2
CCCNC(=O)[C@@H]1[C@@H](CO)[C@@H]2Cn3c(ccc(C4=CCCC4)c3=O)[C@H]1N2CCC(F)(F)F | -11 | 2 | nt | 16 | nt | nt | nt | nt
COc1ccccc1-c1ccc2n(c1=O)C[C@@H]1[C@@H](CO)[C@H](C(=O)NC3CCC3)N(C(=O)C3CCC3)[C@H]21 | 47 | 0 | nt | nt | nt | nt | nt | nt
COc1ccc(S(=O)(=O)Nc2ccc3c(c2)C(=O)N([C@H](C)CO)C[C@H](C)[C@@H](CN(C)S(=O)(=O)c2ccc(Cl)cc2)OCCCC[C@@H](C)O3)cc1 | 101* | 0 | 1 | -25 | 108* | 28 | 6 | 36*
C[C@@H]1CN([C@H](C)CO)C(=O)c2cc(C#CCN(C)C)cnc2O[C@@H]1CN(C)Cc1ccc(C(=O)O)cc1 | 105* | 7 | 1 | -1 | -7 | 3 | -20 | -5
C[C@H]1CN([C@@H](C)CO)C(=O)c2cccc(NC(=O)c3cnccn3)c2O[C@@H]1CN(C)S(=O)(=O)c1ccccc1 | -1 | 0 | nt | 18 | nt | nt | nt | nt
Cc1noc(C)c1C(=O)N(C)C[C@H]1OCc2ccccc2-c2ccccc2C(=O)N([C@H](C)CO)C[C@H]1C | ? | 0 | nt | -10 | 75 | 4 | -7 | 10
COc1ccc(NC(=O)N(C)C[C@@H]2Oc3c(NC(=O)c4cc(C)nn4C)cccc3C(=O)N([C@@H](C)CO)C[C@H]2C)cc1 | 24 | 1 | nt | 8 | nt | nt | nt | nt
O=C(NC1Cc2ccccc2C1)[C@H]1[C@H](CO)[C@H]2Cn3c(cccc3=O)[C@@H]1N2Cc1ccccc1F | 15 | -3 | nt | 3 | nt | nt | nt | nt
N#C[C@@H]1[C@H](c2ccccc2)[C@@H](CO)N1C(=O)Cc1ccccc1 | 109* | -1 | nt | 13 | 6 | -7 | -7 | 1
C[C@@H]1CN([C@@H](C)CO)C(=O)Cc2cc(N(C)C)ccc2O[C@H]1CN(C)Cc1ccc(Oc2ccccc2)cc1 | 111* | 7 | 0 | 5 | 91 | 115* | 7 | 106*
O=C(NCC[C@H]1CC[C@H](NS(=O)(=O)c2cccc(F)c2)[C@H](CO)O1)C1CCCC1 | nt | -1 | 0 | -6 | nt | nt | nt | nt
C[C@H]1CN([C@@H](C)CO)C(=O)CCCn2nncc2CO[C@@H]1CN(C)Cc1ccc(C(=O)O)cc1 | nt | 3 | 3 | nt | nt | nt | nt | nt
COc1ccc(-c2ccc3c(c2)[C@@H]2[C@@H](CCN2C(=O)c2cnccn2)[C@H](CO)N3)cc1 | ? | 0 | nt | -44 | 112* | 85 | -9 | -32
Cc1ccccc1S(=O)(=O)N1CC[C@@H]2[C@@H](CO)N(C)c3ccc(-c4cccc(C#N)c4)cc3[C@@H]21 | 100* | -10 | nt | 6 | 99* | 64 | 14 | 61*
C[C@H]1CN([C@@H](C)CO)C(=O)c2cccc(NC(=O)Nc3ccc(C(F)(F)F)cc3)c2O[C@@H]1CN(C)Cc1ccc(Cl)c(Cl)c1 | ? | -1 | 4 | -25 | 98* | 106* | 45* | 105*
C[C@@H]1CCCCO[C@@H](CN(C)CC2CCCCC2)[C@@H](C)CN([C@@H](C)CO)C(=O)c2cc(NC(=O)Cc3ccccc3)ccc2O1 | 58 | -1 | nt | -49 | nt | nt | nt | nt
C[C@@H]1CN([C@H](C)CO)C(=O)Cc2cc(NS(=O)(=O)c3ccc(Cl)cc3)ccc2O[C@H]1CN(C)Cc1ccc2c(c1)OCO2 | 113* | 0 | 1 | 8 | 108* | 86 | 14 | 3
Cc1ccc(S(=O)(=O)Nc2ccc3c(c2)C(=O)N([C@H](C)CO)C[C@@H](C)[C@H](CN(C)C(=O)Nc2ccc(F)cc2)OCCCC[C@H](C)O3)cc1 | 100* | -1 | 0 | -76 | 106* | 47 | -38 | 16
COc1ccc(S(=O)(=O)NCc2cccnc2)c(C)c1C | nt | nt | 0 | nt | nt | nt | nt | nt
C[C@H]1CN([C@@H](C)CO)C(=O)c2cc(NC(=O)CCN3CCOCC3)ccc2O[C@H]1CN(C)C | nt | 2 | 3 | 6 | nt | nt | nt | nt
C[C@H](CO)N1C[C@H](C)[C@@H](CN(C)Cc2ccc(C(F)(F)F)cc2)OCCCC[C@H](C)Oc2ccc(NC(=O)CCC(F)(F)F)cc2C1=O | 84 | 2 | 3 | 5 | nt | nt | nt | nt
